pIC50: −log10 of the molar value. Activity calls are given as the source filed them. The calls are words filed in the database; no cut-off is given here.
Legend:
BT-474 [1] = experiment: Cytotoxicity against human BT474 cells assessed as reduction in cell number incubated for 72 hrs; format: functional, cell-based; details: BT-474, 72 h
Procedure, shortened: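 Cells seeded at 2000/well and left overnight, then exposed 72 h to seven 3-fold serial dilutions from 100 µM. Cell number read by CyQUANT DNA dye (independent of metabolism), relative to vehicle as 100%. BT-474 grown in high-glucose DMEM, 4 mM L-glutamine, 10% FBS, 0.25 mM pyruvate.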

HMEC = experiment: Cytotoxicity against HMEC cells assessed as reduction in cell number incubated for 72 hrs; format: cell-based; details: Homo sapiens
[2] = molecular target: T1, Nuclear receptor subfamily 1 group D member 2 (Homo sapiens) (UniProt Q14995); experiment: (§1) Inhibition of REV-ERBbeta (unknown origin) expressed in HEK293 cells incubated for 24 hrs assessed as inhibition of receptor-mediated transcriptional repression by REV-ERB luciferase reporter assay; format: cell-based
T1 sequence (whole entry): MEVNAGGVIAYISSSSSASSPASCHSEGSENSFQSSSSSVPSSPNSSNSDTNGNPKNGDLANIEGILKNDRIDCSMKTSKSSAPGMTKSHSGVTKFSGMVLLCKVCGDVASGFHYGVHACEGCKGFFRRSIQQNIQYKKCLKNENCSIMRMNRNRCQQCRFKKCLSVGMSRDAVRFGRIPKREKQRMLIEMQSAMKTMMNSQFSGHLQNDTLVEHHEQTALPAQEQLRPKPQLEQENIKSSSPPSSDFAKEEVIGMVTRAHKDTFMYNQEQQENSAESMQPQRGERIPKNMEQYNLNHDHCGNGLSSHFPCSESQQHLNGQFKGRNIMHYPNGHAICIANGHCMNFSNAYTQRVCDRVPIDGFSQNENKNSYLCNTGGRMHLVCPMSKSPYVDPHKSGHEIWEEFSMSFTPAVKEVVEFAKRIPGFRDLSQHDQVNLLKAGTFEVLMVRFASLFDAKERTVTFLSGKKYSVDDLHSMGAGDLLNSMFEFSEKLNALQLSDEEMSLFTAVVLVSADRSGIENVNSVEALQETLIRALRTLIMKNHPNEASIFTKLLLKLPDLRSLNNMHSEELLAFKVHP
Procedure, shortened: (§2)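 HEK-293 co-transfected with a REV-ERBβ expression plasmid and a reporter with two REV-ERB response elements driving Cypridina luciferase. Compounds added the next day; luciferase activity read after 24 h. IC50 from concentration–response plots, mean ± SEM, N ≥ 6.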

BT-474 [3] = experiment: Lysosomotropic activity in human BT474 cells assessed as […] incubated for 24 hrs by lysosomotropy assay; format: functional, cell-based; details: BT-474, 24 h
Procedure, shortened: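 Seeded at 2000 cells/well overnight, then treated. Lysosomal staining (LysoTracker fluorescence) measured 24 h post-treatment. IC50 from concentration–response plots, mean ± SEM, N ≥ 6.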

[4] = molecular target: T1, Nuclear receptor subfamily 1 group D member 2 (Homo sapiens); experiment: Inhibition of REV-ERBbeta in human BT474 cells assessed as increase in BMAL1 expression at 10 uM incubated for 16 hrs by immunoblot method; details: BT-474
BT-474 [5] = experiment: Inhibition of autophagy in human BT474 cells assessed as increase in LC3-II protein levels at 10 uM by immunoblot method; format: functional, cell-based
Procedure, shortened: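 BT-474 exposed 4 h at 10 µM. Protein extracted in RIPA buffer and immunoblotted for LC3B and GAPDH in TBS-T with 5% BSA. HRP secondary at 1:20000, ECL detection. Band densitometry reported as LC3B/GAPDH ratio.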

[6] = Toxicity against human BT474 cells assessed as reduction in cell number at 10 uM incubated for 16 hrs; format: cell-based; details: bt-474, 16 h
HepG2 [7] = experiment: Potency index, ratio of IC50 for chloroquine to IC50 for test compound against human HepG2 cells assessed as reduction in cell number incubated for 72 hrs; format: functional
Procedure, shortened: (§3)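 HepG2 was grown in high-glucose DMEM with 4 mM L-glutamine, 10% FBS and 0.5 mM pyruvate; LNCaP in RPMI-1640 with 4 mM L-glutamine and 10% FBS. Cells were seeded at 2000/well, left overnight, then given seven 3-fold dilutions from 100 µM for 72 h. Cell number was read by CyQUANT DNA stain against vehicle (100%). IC50s came from log(inhibitor)–response fits, ≥6 experiments, and chloroquine IC50 was divided by test IC50.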

[8] = molecular target: T2, Nuclear receptor subfamily 1 group D member 2 (Homo sapiens, UniProt Q14995); experiment: as §1; format: cell-based; procedure, shortened: as §2
T2 sequence (Q14995 whole entry): T1 sequence (whole entry)

[9] = Cytotoxicity against human SKBR3 cells assessed as reduction in cell number incubated for 72 hrs; format: functional, cell-based; details: SK-BR-3, 72 h
Procedure, shortened: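 McCoy's medium plus 10% FBS; 2000 cells/well, overnight attachment, 72 h treatment with seven 3-fold dilutions from 100 µM (900 µM top for the reference autophagy inhibitor). CyQUANT cell number as % of vehicle. IC50 by log(inhibitor)–response fitting, mean ± SEM of ≥6 experiments.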

HepG2 [10] = experiment: Cytotoxicity against human HepG2 cells assessed as reduction in cell number incubated for 72 hrs; format: functional, cell-based; details: HepG2, 72 h
Procedure, shortened: (§4)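 Grown in high-glucose DMEM with 4 mM L-glutamine, 10% FBS and 0.5 mM sodium pyruvate. Seeded at 2000 cells/well overnight, then treated 72 h with seven 3-fold dilutions from 100 µM. Cell number by CyQUANT, % of vehicle. IC50 by log(inhibitor)–response fit, mean ± SEM, n ≥ 6.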

[11] = molecular target: T1, Nuclear receptor subfamily 1 group D member 2 (Homo sapiens); experiment: Inhibition of REV-ERBbeta in human SKBR3 cells assessed as […] at 10 uM incubated for 16 hrs by immunoblot method; format: cell-based; details: SK-BR-3
[12] = molecular target: T1, Nuclear receptor subfamily 1 group D member 2 (Homo sapiens); experiment: Inhibition of REV-ERBbeta in human HepG2 cells assessed as […] at 10 uM incubated for 16 hrs by immunoblot method; format: cell-based
HepG2 [13] = experiment: Inhibition of autophagy in human HepG2 cells assessed as increase in GFP/RFP/LC3 chimera protein levels at 30 uM incubated for 4 hrs by fluorescent microscopy; format: functional, cell-based
Procedure, shortened: (§5)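 Cells transduced with LC3 fused to acid-sensitive GFP and acid-insensitive RFP. Compound or DMSO vehicle added 48 h post-transduction. After 4 h, GFP and RFP fluorescent dots counted by fluorescence microscopy.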

MCF7 = experiment: Cytotoxicity against human MCF7 cells assessed as reduction in cell number incubated for 72 hrs; format: functional, cell-based; details: MCF7, 72 h; procedure, shortened: as §4
MDA-MB-361 = experiment: Cytotoxicity against human MDA-MB-361 cells assessed as reduction in cell number incubated for 72 hrs; format: functional, cell-based; details: MDA-MB-361, 72 h
Procedure, shortened: (§6)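 RPMI-1640 with 4 mM L-glutamine and 10% FBS for culture. 2000 cells/well seeded overnight, then 72 h exposure to seven 3-fold dilutions (top 100 µM; top 900 µM for the reference autophagy inhibitor in MDA-MB-361). Cell number by CyQUANT relative to vehicle. IC50 from concentration–response curves, mean ± SEM, n ≥ 6.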

[14] = molecular target: T1, Nuclear receptor subfamily 1 group D member 2 (Homo sapiens); experiment: Inhibition of REV-ERBbeta in human LNCAP cells assessed as […] at 10 uM incubated for 16 hrs by immunoblot method; format: cell-based
LNCaP [15] = experiment: Inhibition of autophagy in human LNCAP cells assessed as increase in GFP/RFP/LC3 chimera protein levels at 30 uM incubated for 4 hrs by fluorescent microscopy; format: functional, cell-based; procedure, shortened: as §5
LNCaP [16] = experiment: Potency index, ratio of IC50 for chloroquine to IC50 for test compound against human LNCAP cells assessed as reduction in cell number incubated for 72 hrs; format: functional; procedure, shortened: as §3
SK-BR-3 = experiment: Inhibition of autophagy in human SKBR3 cells assessed as increase in GFP/RFP/LC3 chimera protein levels at 30 uM incubated for 4 hrs by fluorescent microscopy; format: functional, cell-based; procedure, shortened: as §5
LNCaP [17] = experiment: Cytotoxicity against human LNCAP cells assessed as reduction in cell number incubated for 72 hrs; format: functional, cell-based; procedure, shortened: as §6

| Compound | pIC50 (BT-474 [1]) | pIC50 (HMEC) | also measured |
| --- | --- | --- | --- |
| Oc1ccc(CNC2(c3ccccc3F)CCCC2)cc1CN1CCN(Cc2ccccc2)CC1 | 4.46 | < 4.00 | – |
| COc1ccccc1C1(NCc2ccc(O)c(CN3CCN(C)CC3)c2)CCCC1 | 4.51 | 4.76 | – |
| CN1CCN(Cc2cc(C(=O)NC3(c4ccccc4F)CCCC3)ccc2O)CC1 | < 4.00 | – | – |
| CN1CCN(Cc2cccc(CNC3(c4ccccc4F)CCCC3)c2)CC1 | 4.47 | < 4.00 | – |
| Oc1ccc(CNC2(c3ccccc3F)CCCC2)cc1CN1CCOCC1 | < 4.00 | – | – |
| CN1CCN(Cc2cc(CNC3(c4ccccc4F)CCCCC3)ccc2O)CC1 | 4.51 | < 4.00 | – |
| CN1CCN(Cc2cc(CNCc3ccccc3F)ccc2O)CC1 | < 4.00 | – | – |
| CC(NCc1ccc(O)c(CN2CCN(C)CC2)c1)c1ccccc1F (stereo not given) | < 4.00 | – | – |
| COc1cccc(C2(NCc3ccc(O)c(CN4CCN(C)CC4)c3)CCCC2)c1 | 4.93 | 4.88 | – |
| CN1CCC(Cc2cccc(CNC3(c4ccccc4F)CCCC3)c2)CC1 | 4.81 | < 4.00 | inhibition [2]: Active; pIC50 (BT-474 [3]): 5.00; inhibition [4]: Active; inhibition (BT-474 [5]): Active; Activity [6]: Non-toxic |
| CN1CCN(Cc2cc(CN(C)C3(c4ccccc4F)CCCC3)ccc2O)CC1 | < 4.00 | – | – |
| CN1CCC(Cc2cccc(CNC3(c4ccc(F)cc4)CCCC3)c2)CC1 | 5.68 | < 4.00 | Ratio IC50 (HepG2 [7]): 10; pIC50 [8]: 5.87; pIC50 [9]: 4.80; pIC50 (HepG2 [10]): 5.56; inhibition [11]: Active; pIC50 (BT-474 [3]): 5.00; inhibition [4]: Active; inhibition [12]: Active; inhibition (BT-474 [5]): Active; inhibition (HepG2 [13]): Active; Activity [6]: Non-toxic; pIC50 (MCF7): 5.66; pIC50 (MDA-MB-361): 4.51; inhibition [14]: Active; inhibition (LNCaP [15]): Active; Ratio IC50 (LNCaP [16]): 4; inhibition (SK-BR-3): Active; pIC50 (LNCaP [17]): 5.06 |
| CCN(CC)Cc1cc(CNC2(c3ccccc3F)CCCC2)ccc1O | < 4.00 | – | – |
| CN1CCN(Cc2cc(CNC3(c4ccc(F)cc4)CCCC3)ccc2O)CC1 | 5.03 | < 4.00 | inhibition [2]: Active; pIC50 (BT-474 [3]): 5.00; inhibition [4]: Active; inhibition (BT-474 [5]): Active; Activity [6]: Non-toxic |
| CN1CCN(Cc2cc(CNC(C)(C)c3ccccc3F)ccc2O)CC1 | < 4.00 | – | – |
| Fc1ccccc1C1(NCc2cccc(CN3CCCCC3)c2)CCCC1 | 4.40 | < 4.00 | – |
| CN1CCN(Cc2ccc(CNC3(c4ccccc4F)CCCC3)cc2)CC1 | < 4.00 | – | – |
| CN1CCN(Cc2cc(CNC3(c4ccccc4F)CCCC3)ccc2O)CC1 | 4.52 | < 4.00 | pIC50 [8]: 4.76; pIC50 (BT-474 [3]): 5.00; inhibition [4]: Active; inhibition (BT-474 [5]): Active; Activity [6]: Non-toxic |
| COc1ccc(CNC2(c3ccccc3F)CCCC2)cc1CN1CCN(C)CC1 | < 4.00 | – | – |
| CN1CCN(Cc2cc(CNC3(c4ccccc4)CCCC3)ccc2O)CC1 | 4.56 | < 4.00 | – |
| CC(=O)N1CCN(Cc2cc(CNC3(c4ccccc4F)CCCC3)ccc2O)CC1 | < 4.00 | – | – |
| Oc1ccc(CNC2(c3ccccc3F)CCCC2)cc1CN1CCN(c2ccccc2)CC1 | 4.42 | < 4.00 | – |
| CN1CCN(Cc2ccccc2CNC2(c3ccccc3F)CCCC2)CC1 | < 4.00 | – | – |
| CC1CCC(Cc2cccc(CNC3(c4ccccc4F)CCCC3)c2)CC1 (mixture of isomers) | < 4.00 | – | – |
| Oc1ccc(CNC2(c3ccccc3F)CCCC2)cc1CN1CCCCC1 | 4.45 | < 4.00 | – |
| CN1CCN(Cc2cc(CNC3(c4ccccc4F)CCC3)ccc2O)CC1 | < 4.00 | – | – |
| CCN1CCN(Cc2cc(CNC3(c4ccccc4F)CCCC3)ccc2O)CC1 | 4.41 | < 4.00 | – |
| Oc1ccc(CNC2(c3ccccc3F)CCCC2)cc1CN1CCNCC1 | 4.50 | < 4.00 | – |
| CN1CCN(Cc2cc(CNC3(c4cccc(F)c4)CCCC3)ccc2O)CC1 | 4.85 | < 4.00 | – |
| CC(C)N1CCN(Cc2cc(CNC3(c4ccccc4F)CCCC3)ccc2O)CC1 | 4.48 | < 4.00 | – |
